Data set [1] is described as follows: melting temperature; fluorescence melt of hairpins on a sequencing array, two-state fit, raised by 9.35 °C to match UV melts. The note with it: sodium 0.088 M. The essentials: (§1)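 Two-state fits, bootstrapped, provided melting temperature and folding enthalpy from Cy3 fluorescence normalised to pre-quench Cy3 and to control constructs. Library hairpins with annealed Cy3 and quencher oligos were imaged on a sequenced MiSeq flow cell in 50 mM Na-HEPES pH 8.0, 25 mM NaCl, at 2.5 °C intervals up to 60 °C. Four replicates were combined with inverse-variance weighting. A 9.35 °C upward shift was applied to fitted temperatures to match UV melts.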

Data set [2] can be described thus: folding enthalpy; higher = less favourable; fluorescence melt of hairpins on a sequencing array, two-state fit. The note with it: sodium 0.088 M. The essentials: as §1

This is an account of results in the array DNA melting data of Ke et al. (doi:10.1101/2024.01.08.574731).

For the sequence GGTTGTCGAAAGACGACC (((.(((....))).))), in data set [1], the Tm stood at 58.8 °C. In addition, in data set [2], the folding enthalpy was -39.9 kcal/mol.
The like results for GGTTGTCGAAAGACTACC (((.(((....))).))) were, in that order, 52 °C and -46 kcal/mol.
As for GGTTTACGAAAGTACACC (((.(((....))).))), the Tm in data set [1] came out at 45.2 °C. Besides, the folding enthalpy in data set [2] is -28.3 kcal/mol.
The like results for GGTTTCGAAAGAACGACC ((((((....)))..))) were, in that order, 29.6 °C and -14.4 kcal/mol.
The like results for GGTTTCGAAAGAACTACC ((((((....)))..))) were, in that order, 29.4 °C and -10.1 kcal/mol.
The like results for GGTTTCGAAAGAAGAACC ((((((....)))..))) were, in that order, 31.5 °C and -18.3 kcal/mol.
With GGTTTCGAAAGAAGCACC ((((((....)))..))), the Tm in data set [1] is 28.6 °C. For the same sequence, in data set [2], the folding enthalpy was -16.5 kcal/mol.
Consider GGTTTCGGAAACGAGACC (((.(((....))).))), for which the Tm in data set [1] was determined as 50 °C. Moreover, in data set [2], the folding enthalpy was -33.1 kcal/mol.
For GGTTTGAAAAAACC (((((....))))), in data set [1], the Tm stood at 46.3 °C. The folding enthalpy in data set [2] is -25 kcal/mol.
The like results for GGTTTGGGAAACCGAACC ((((.((....)).)))) were, in that order, 52.3 °C and -34.2 kcal/mol.
The like results for GGTTTGGGAAACTAAGCC ((.((.(....).)).)) were, in that order, 30.2 °C and -13.6 kcal/mol.
The like results for GGTTTTGCGAAAGCAACC (((..(((....)))))) were, in that order, 30.2 °C and -11.9 kcal/mol.
With GGTTTTGGAAACGAAACC (((((.(....).))))), the Tm in data set [1] turned out to be 47.5 °C. For the same sequence, in data set [2], the folding enthalpy is -43.9 kcal/mol.
Regarding GTAAAACCGAAAGGTTAC (((..(((....)))))), the Tm in data set [1] amounted to 31 °C. The folding enthalpy in data set [2] was -14.9 kcal/mol.
The like results for GTAAAACGAAAGTTATAC (((.(((....))).))) were, in that order, 31.6 °C and -14.8 kcal/mol.
Consider GTAAAAGGAAACTTTTGC (.(((((....))))).), for which the Tm in data set [1] came to 33.5 °C. The folding enthalpy in data set [2] was -24.1 kcal/mol.
As for GTAAACGAAAGTTTCTAC ((((((....)))..))), the Tm in data set [1] is 30.2 °C. Moreover, the folding enthalpy in data set [2] was -12.3 kcal/mol.
The like results for GTAAACGAAAGTTTGTAC ((((((....)))..))) were, in that order, 27.6 °C and -15.1 kcal/mol.
The like results for GTAAACGAAAGTTTTTAC ((((((....)))..))) were, in that order, 24.9 °C and -12 kcal/mol.
The like results for GTAAACGGAAACGTTTGC (.(((((....))))).) were, in that order, 48.5 °C and -26.1 kcal/mol.
GTAAATCGAAAGATATAC (((.(((....))).))): in data set [1], the Tm worked out at 29.7 °C. The folding enthalpy in data set [2] is -12.1 kcal/mol.
The like results for GTAAATGGAAACATTTGC (.(((((....))))).) were, in that order, 38.6 °C and -28.9 kcal/mol.
The like results for GTAACACGAAAGTGCTAC (((.(((....))).))) were, in that order, 43.7 °C and -28.4 kcal/mol.
In the case of GTAACACGAAAGTGGTAC (((.(((....))).))), in data set [1], the Tm was 55.1 °C. For the same sequence, the folding enthalpy in data set [2] was -41.3 kcal/mol.
The like results for GTAACACGAAAGTGTAC (((.(((....)))))) were, in that order, 42.8 °C and -14 kcal/mol.
The like results for GTAACAGGAAACCGTTAC (((((.(....).))))) were, in that order, 37.5 °C and -29.5 kcal/mol.
The like results for GTAACAGGAAACTGTCAC ((.((((....)))).)) were, in that order, 30.7 °C and -15.5 kcal/mol.
On to GTAACAGGAAACTGTTGC (.(((((....))))).), for which, in data set [1], the Tm turned out to be 45.3 °C. Besides, the folding enthalpy in data set [2] is -24.4 kcal/mol.
As to GTAACCCGAAAGGGATAC (((.(((....))).))), the Tm in data set [1] worked out at 48.6 °C. In addition, the folding enthalpy in data set [2] is -23.4 kcal/mol.
The like results for GTAACCGAAAGGTGGTAC ((((((....)))..))) were, in that order, 33.8 °C and -12.3 kcal/mol.
The like results for GTAACCGAAAGGTTCTAC ((((((....)))..))) were, in that order, 37.7 °C and -11.3 kcal/mol.
On to GTAACCGAAAGGTTTTAC ((((((....)))..))), for which, in data set [1], the Tm turned out to be 29.2 °C. Besides, the folding enthalpy in data set [2] is -8.83 kcal/mol.
The like results for GTAACGCGAAAGCGATAC (((.(((....))).))) were, in that order, 51 °C and -24.1 kcal/mol.
The like results for GTAACGGGAAACCATTAC ((((.((....)).)))) were, in that order, 28.4 °C and -11.8 kcal/mol.
As to GTAACGGGAAACTGTTAC (((((.(....).))))), the Tm in data set [1] turned out to be 46.3 °C. Moreover, the folding enthalpy in data set [2] is -30.4 kcal/mol.
The like results for GTAACTCGAAAGAGATAC (((.(((....))).))) were, in that order, 42 °C and -27.6 kcal/mol.
